This passage reports folding enthalpy and Tm results from the array DNA melting data of Ke et al. (doi:10.1101/2024.01.08.574731).

The nature of series [1]: folding enthalpy; higher = less favourable; fluorescence melt of hairpins on a sequencing array, two-state fit. Conditions: sodium 0.088 M. The method, boiled down: (§1)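 In 50 mM Na-HEPES pH 8.0 containing 25 mM NaCl, hairpins from the library on a sequenced MiSeq flow cell were imaged for Cy3 fluorescence at 2.5 °C steps up to 60 °C, with Cy3 and quencher oligos annealed. After normalisation to pre-quench Cy3 and to control constructs, two-state fits with bootstrapping gave melting temperature and folding enthalpy. Four replicates were combined by inverse-variance weighting, and fitted temperatures were shifted up by 9.35 °C to match UV melts.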

The nature of series [2]: melting temperature; fluorescence melt of hairpins on a sequencing array, two-state fit, raised by 9.35 °C to match UV melts. The note with it: sodium 0.088 M. The method, boiled down: as §1

Turning to GATCCACCAATGGATC ((((((....)))))), the folding enthalpy in series [1] was -36.4 kcal/mol. The Tm in series [2] worked out at 48.5 °C.
In the case of GATCCACCATGGATC ((((((...)))))), the folding enthalpy in series [1] was -37.4 kcal/mol. Also, the Tm in series [2] was found to be 49.7 °C.
The matching figures for GATCCACGCGTGGATC ((((((....)))))): -49.9 kcal/mol and 64.4 °C.
As for GATCCACGCTTGGATC ((((((....)))))), in series [1], the folding enthalpy was -38.4 kcal/mol. In series [2], the Tm came out at 52.5 °C.
In the same order, the values of GATCCACGGTTGGATC ((((((....)))))) are -37.7 kcal/mol and 48.9 °C.
In the same order, the values of GATCCACGTATGGATC ((((((....)))))) are -31.8 kcal/mol and 51.6 °C.
The matching figures for GATCCAGACTTGGATC ((((((....)))))): -35 kcal/mol and 56.1 °C.
GATCCAGCACTGGATC ((((((....)))))): the folding enthalpy in series [1] is -37.6 kcal/mol. In series [2], the Tm stood at 56 °C.
The matching figures for GATCCAGCATGGATC ((((((...)))))): -45.4 kcal/mol and 61.1 °C.
The matching figures for GATCCAGCCTGGATC ((((((...)))))): -34 kcal/mol and 52.2 °C.
For GATCCAGCCTTGGATC ((((((....)))))), in series [1], the folding enthalpy was -37.2 kcal/mol. Besides, the Tm in series [2] was determined as 53.5 °C.
With GATCCAGCTTTGGATC ((((((....)))))), the folding enthalpy in series [1] is -32.1 kcal/mol. In addition, the Tm in series [2] was found to be 51.5 °C.
The matching figures for GATCCAGGAAACTGGACC (.(((((....))))).): -15.9 kcal/mol and 39.1 °C.
As to GATCCAGGAAACTGGATC (((((((....))))))), the folding enthalpy in series [1] was -38.1 kcal/mol. In addition, in series [2], the Tm came out at 60.9 °C.
The matching figures for GATCCAGGAGTGGATC ((((((....)))))): -36.7 kcal/mol and 52.5 °C.
In the same order, the values of GATCCAGGATTGGATC ((((((....)))))) are -39.9 kcal/mol and 55.1 °C.
In the same order, the values of GATCCAGGCTGGATC ((((((...)))))) are -46.7 kcal/mol and 53 °C.
In the case of GATCCAGGGGTGGATC ((((((....)))))), the folding enthalpy in series [1] is -28.1 kcal/mol. The Tm in series [2] turned out to be 50.4 °C.
The matching figures for GATCCAGTAGTGGATC ((((((....)))))): -32 kcal/mol and 54.2 °C.
Turning to GATCCAGTATTGGATC ((((((....)))))), in series [1], the folding enthalpy was -41.8 kcal/mol. Besides, in series [2], the Tm came out at 57.4 °C.
The matching figures for GATCCAGTGGTGGATC ((((((....)))))): -34.6 kcal/mol and 50.4 °C.
In the same order, the values of GATCCATAAATGGATC ((((((....)))))) are -47.5 kcal/mol and 50.3 °C.
The matching figures for GATCCATACCTGGATC ((((((....)))))): -36.8 kcal/mol and 52.1 °C.
Regarding GATCCATATATGGATC ((((((....)))))), the folding enthalpy in series [1] was -44.1 kcal/mol. Further, in series [2], the Tm is 55 °C.
The matching figures for GATCCATATTTGGATC ((((((....)))))): -36.9 kcal/mol and 53.6 °C.
The matching figures for GATCCATCACTGGATC ((((((....)))))): -35.6 kcal/mol and 50.2 °C.
Regarding GATCCATCAGTGGATC ((((((....)))))), in series [1], the folding enthalpy was -34.9 kcal/mol. For the same sequence, in series [2], the Tm is 51.6 °C.
In the same order, the values of GATCCATCGATGGATC ((((((....)))))) are -47.8 kcal/mol and 55.2 °C.
The matching figures for GATCCATCTCTGGATC ((((((....)))))): -39.6 kcal/mol and 50.4 °C.
The matching figures for GATCCATGAATGGATC ((((((....)))))): -45.1 kcal/mol and 53.3 °C.
As for GATCCATGCATGGATC ((((((....)))))), in series [1], the folding enthalpy is -42.5 kcal/mol. Besides, the Tm in series [2] turned out to be 58.8 °C.
Turning to GATCCATTATTGGATC ((((((....)))))), in series [1], the folding enthalpy was -37.1 kcal/mol. In addition, the Tm in series [2] came out at 52.7 °C.
The matching figures for GATCCATTGCTGGATC ((((((....)))))): -36.6 kcal/mol and 50.8 °C.
The matching figures for GATCCATTTTGGATC ((((((...)))))): -33.5 kcal/mol and 53.6 °C.
GATCCCAAAGGGATC ((((((...)))))): the folding enthalpy in series [1] was -35.4 kcal/mol. Also, the Tm in series [2] was found to be 65.5 °C.
For GATCCCAAAGGGGATC ((((((....)))))), in series [1], the folding enthalpy is -31.7 kcal/mol. Also, the Tm in series [2] stood at 57.3 °C.
For the sequence GATCCCAAATGGGATC ((((((....)))))), the folding enthalpy in series [1] is -36.4 kcal/mol. In series [2], the Tm stood at 57.7 °C.
As to GATCCCAACAGGGATC ((((((....)))))), the folding enthalpy in series [1] is -36 kcal/mol. In addition, in series [2], the Tm was determined as 62.4 °C.
Consider GATCCCAACTGGGATC ((((((....)))))), for which the folding enthalpy in series [1] was -39.5 kcal/mol. In series [2], the Tm turned out to be 63.4 °C.
In the same order, the values of GATCCCAAGAGGGATC ((((((....)))))) are -33.9 kcal/mol and 60.8 °C.
GATCCCAAGCGGGATC ((((((....)))))): the folding enthalpy in series [1] is -32.5 kcal/mol. Besides, the Tm in series [2] turned out to be 60.6 °C.
Take GATCCCAATGGGGATC ((((((....)))))): the folding enthalpy in series [1] is -33.2 kcal/mol. Moreover, the Tm in series [2] was 60.7 °C.
On to GATCCCACCAGGGATC ((((((....)))))), for which, in series [1], the folding enthalpy is -41.8 kcal/mol. For the same sequence, the Tm in series [2] was 61.4 °C.
Take GATCCCACCGGGATC ((((((...)))))): the folding enthalpy in series [1] was -28.9 kcal/mol. Further, the Tm in series [2] came out at 66.7 °C.
Take GATCCCACGCGGGATC ((((((....)))))): the folding enthalpy in series [1] is -30.7 kcal/mol. The Tm in series [2] came out at 63.3 °C.
The matching figures for GATCCCACGGGGGATC ((((((....)))))): -35.8 kcal/mol and 61.3 °C.
The matching figures for GATCCCAGAAGGGATC ((((((....)))))): -34.7 kcal/mol and 60.4 °C.
Regarding GATCCCAGATGGGATC ((((((....)))))), the folding enthalpy in series [1] is -34.1 kcal/mol. Further, in series [2], the Tm worked out at 57.6 °C.
In the same order, the values of GATCCCATATGGGATC ((((((....)))))) are -35.3 kcal/mol and 61.8 °C.
The matching figures for GATCCCATGAGGGATC ((((((....)))))): -30.3 kcal/mol and 61.4 °C.
For GATCCCATGGGGATC ((((((...)))))), the folding enthalpy in series [1] was -33.2 kcal/mol. The Tm in series [2] was determined as 65.8 °C.
The matching figures for GATCCCCAAAGGGATC ((((((....)))))): -33.5 kcal/mol and 59.7 °C.
In the same order, the values of GATCCCCACCGGGATC ((((((....)))))) are -34.7 kcal/mol and 57.3 °C.
In the same order, the values of GATCCCCATGGGATC ((((((...)))))) are -37.5 kcal/mol and 63 °C.
As for GATCCCCCACGGGATC ((((((....)))))), the folding enthalpy in series [1] was -35.6 kcal/mol. Also, the Tm in series [2] was 58.1 °C.
In the same order, the values of GATCCCCCCAGGGATC ((((((....)))))) are -38.1 kcal/mol and 63.3 °C.
In the same order, the values of GATCCCCCCTGGGATC ((((((....)))))) are -39.1 kcal/mol and 58.4 °C.
In the same order, the values of GATCCCCCGAAAGGGATC (((..(((....)))))) are -30.7 kcal/mol and 52.4 °C.
In the case of GATCCCCCTCGGGATC ((((((....)))))), the folding enthalpy in series [1] is -34 kcal/mol. Besides, the Tm in series [2] was determined as 58.2 °C.
The matching figures for GATCCCCGAAGGGATC ((((((....)))))): -15.6 kcal/mol and 57.1 °C.
Consider GATCCCCGCAGGGATC ((((((....)))))), for which, in series [1], the folding enthalpy was -18.1 kcal/mol. Moreover, in series [2], the Tm was determined as 62.8 °C.
For GATCCCCGTAGGGATC ((((((....)))))), the folding enthalpy in series [1] was -20.6 kcal/mol. In series [2], the Tm was determined as 61.9 °C.
In the same order, the values of GATCCCCGTTGGGATC ((((((....)))))) are -32.3 kcal/mol and 62.2 °C.
As for GATCCCCTCCGGGATC ((((((....)))))), the folding enthalpy in series [1] was -36 kcal/mol. The Tm in series [2] was determined as 58.4 °C.
For the sequence GATCCCCTCGGGGATC ((((((....)))))), in series [1], the folding enthalpy was -32.5 kcal/mol. Also, in series [2], the Tm was 67.6 °C.
The matching figures for GATCCCCTGCGGGATC ((((((....)))))): -33.6 kcal/mol and 58.2 °C.
The matching figures for GATCCCCTGGGGATC ((((((...)))))): -32.8 kcal/mol and 64.8 °C.
With GATCCCGAAAGGGAGATC ((((((....)))..))), in series [1], the folding enthalpy was -20.6 kcal/mol. The Tm in series [2] came to 50.5 °C.
The matching figures for GATCCCGAAAGGGCATC ((((((....))).))): -17 kcal/mol and 42.1 °C.
The matching figures for GATCCCGAAAGGGGCATC ((((((....)))..))): -11.6 kcal/mol and 35.6 °C.
In the same order, the values of GATCCCGACCGGGATC ((((((....)))))) are -37.5 kcal/mol and 66.5 °C.
For the sequence GATCCCGAGGGGATC ((((((...)))))), the folding enthalpy in series [1] was -42.5 kcal/mol. Further, in series [2], the Tm is 62.6 °C.
As for GATCCCGAGGGGGATC ((((((....)))))), in series [1], the folding enthalpy was -35.3 kcal/mol. The Tm in series [2] was 59.7 °C.
In the same order, the values of GATCCCGATGGGGATC ((((((....)))))) are -34.8 kcal/mol and 63.3 °C.
The matching figures for GATCCCGCAGGGGATC ((((((....)))))): -15.7 kcal/mol and 65.5 °C.
In the same order, the values of GATCCCGCCCGGGATC ((((((....)))))) are -32.8 kcal/mol and 67.1 °C.
